Measurements collected from several papers.
Effect on: metabolic stability

Structure (SMILES)	species	matrix	concentration	time	pH	half-life [min]
Cc1nc2c(=O)n(C)c(=O)nc-2n(C)n1	human	liver microsomes				> 186
C=C1NC(=O)[C@H](C)N(O)C(=O)[C@H]([C@@H](O)C(N)=O)N(C)C(=O)[C@H](C)OC(=O)[C@@H]2C[C@H](C)CN2C1=O	human	liver microsomes				> 120
CCCCCn1nc(C(=O)Nc2cccc3ccccc23)c2ccccc21	male human	liver microsomes	1 µM		pH 7.4	1.7
O=C(c1cc(-n2sc3ncccc3c2=O)ccc1Cl)N1CCOCC1	human	liver microsomes				> 120
CCCCCCCCCCCCCCCCCCCCOP(=O)(O)CO[C@H](C)Cn1cnc2c(N)ncnc21.N	human	liver microsomes	3 µM	30 min	pH 7.4	49
CCCCCn1cc(C(=O)Nc2cccc3ccccc23)c2ccccc21	male human	liver microsomes	1 µM		pH 7.4	2.3
N=c1c2c(-c3ccccc3)c(-c3ccccc3)n(Cc3ccccc3)c2ncn1[C@H]1CC[C@H](O)CC1	human	liver S9	1 µM			> 120
CN(C)CCc1c[nH]c2ccccc12	human	hepatocytes	0.6 µM			98.9
Cc1cnc(Nc2ccc(C(=O)NC3CCN(C(=O)COCCOCCOCC(=O)N4CCC(NC(=O)c5ccc(Nc6ncc(C)c(Nc7ccc(Cl)c(NS(=O)(=O)C(C)(C)C)c7)n6)cc5F)CC4)CC3)c(F)c2)nc1Nc1ccc(Cl)c(NS(=O)(=O)C(C)(C)C)c1	human	liver microsomes				3.6
CC(C)NCC(O)COc1cccc2ccccc12 (stereo not shown)	human	liver microsomes	2 µM			> 40
NCCc1c[nH]c2ccc(O)cc12	human	hepatocytes	5 µM			33
C[C@]12CC[C@H]3[C@@H](CCC4=CC(=O)CC[C@@]43C)[C@@H]1CC[C@@H]2O	human	liver microsomes	1 µM			14.9
Cc1cc(C)nc(Nc2ncc(C(=O)NCCc3c(C)[nH]c4ccccc34)cn2)c1	human	liver microsomes	1 µM			28
CN1CCCCC1Cn1cc(C(=O)c2cc([N+](=O)[O-])ccc2I)c2ccccc21 (racemic)	human	liver microsomes				5.9
O=c1c2ccccc2sn1Cc1ccc(Cl)cc1	human	liver microsomes				300
C#Cc1ccc2c(c1)C(c1ccccn1)=NCc1c(-c3cnco3)ncn1-2	human	liver microsomes				1500
